Measurements published in paper PMC4111141 (Bioorganic & medicinal chemistry letters, 2014).

Molecular target: T1, Orco derived from Drosophila melanogaster (DmOrco) (Drosophila melanogaster, UniProt Q9VNB5)
T1 sequence (Q9VNB5 1-486): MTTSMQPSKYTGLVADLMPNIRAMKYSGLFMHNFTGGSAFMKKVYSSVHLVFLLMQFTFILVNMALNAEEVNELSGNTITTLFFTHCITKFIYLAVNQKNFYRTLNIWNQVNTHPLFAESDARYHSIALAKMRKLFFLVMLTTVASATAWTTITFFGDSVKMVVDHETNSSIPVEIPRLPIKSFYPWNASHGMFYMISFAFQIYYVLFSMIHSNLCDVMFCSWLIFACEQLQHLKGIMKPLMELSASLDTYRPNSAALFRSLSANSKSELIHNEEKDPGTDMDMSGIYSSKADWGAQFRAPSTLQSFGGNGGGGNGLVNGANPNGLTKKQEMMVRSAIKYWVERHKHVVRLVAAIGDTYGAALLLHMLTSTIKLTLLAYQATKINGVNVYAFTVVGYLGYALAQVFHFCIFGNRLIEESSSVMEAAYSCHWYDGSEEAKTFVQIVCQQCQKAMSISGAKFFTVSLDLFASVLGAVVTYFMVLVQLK
Assay: high-throughput calcium mobilization/imaging assay for Orco agonist activity
Assay type: cell-based
Conditions: HEK293 cells stably expressing DmOrco; for % VUAA1 efficacy: maximum agonism of the compound, normalized to the activity of VUAA1; for EC50: mean result of 4 experiments, LA = Low agonism, agonism only at the highest concentration tested, no EC50 could be calculated
Summary of the method: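 HEK293 cells stably expressing Drosophila melanogaster Orco, alone or in some cases with tuning OR subunits. Calcium mobilization/imaging read in high-throughput format across increasing test compound concentrations. EC50 and maximal agonism were taken from concentration-response curves. Maximal agonism was expressed as a percentage of reference agonist VUAA1 activity. Values are the mean of 4 experiments.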

CCc1ccc(NC(=O)CSc2nnc(-c3cccnc3)n2CC)cc1 [6a]
% VUAA1 efficacy: 100%
EC50: 35.1 µM
EC50 (listed as VUAA1): 35 µM

CCc1cccc(NC(=O)CSc2nnc(-c3cccnc3)n2CC)c1 [6b]
Orco agonist activity (in words): completely abrogated activity
% VUAA1 efficacy: No agonism

CCn1c(SCC(=O)Nc2ccc(Br)cc2)nnc1-c1cccnc1 [6j]
% VUAA1 efficacy: No agonism
